# Experimental data published in ChEMBL document CHEMBL1156186, “Anti-AIDS agents 81. Design, synthesis, and structure-activity relationship study of betulinic acid and moronic acid derivatives as potent HIV maturation inhibitors” (J Med Chem, 2010).
# Calls of active or inactive are those of the source. The calls are words filed in the database; no cut-off is given here.
# Columns and labels:
# [1] = test system: Human immunodeficiency virus 1; assay: Antiviral activity against HIV1 3B infected in human MT2 cells assessed as inhibition of viral replication at 0.8 to 100 ug/mL treated 1 day after infection measured on after 4 days postinfection by p24 antigen ELISA; format: functional, organism-based
# How it was run: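 MT-2 cells at 3×10⁵ cells/mL were infected with HIV-1 IIIB (125 TCID₅₀) in the presence of serially diluted sample, and fresh medium was added on day 1 post-infection. Supernatants were harvested on day 4 for p24 antigen ELISA. EC₅₀ is the concentration giving 50% suppression of replication. Values are the average of at least two separate experiments.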
# MT2 = assay: Cytotoxicity against human MT2 cells by XTT assay; format: cell-based
# How it was run: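 Toxicity was read by XTT on mock-infected MT-2 cells (3×10⁵ cells/mL), run as a duplicate set of the infection plates without virus, with medium added on day 1 and the assay ended on day 4. IC₅₀ is the concentration toxic to 50% of cells. Values are the average of at least two experiments.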
# [2] = test system: Human immunodeficiency virus 1; assay: Antiviral activity against HIV1 NL4-3 infected in human MT4 cells assessed as inhibition of viral replication treated 1 day after infection measured on after 4 days postinfection by p24 antigen ELISA; format: functional, organism-based
# How it was run: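 MT-4 cells were infected with HIV-1 NL4-3 variants at an MOI of 0.01 in 96-well format with test sample. Culture supernatants were collected on day 4 post-infection for p24 antigen capture ELISA.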
# [3] = Therapeutic index, IC50 for human MT2 cells to EC50 for HIV1 3B; format: cell-based; conditions: read-out: Ratio IC50/EC50
# How it was run: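 TI is calculated as IC₅₀ (XTT, mock-infected MT-2) divided by EC₅₀ (p24 ELISA, HIV-1 IIIB-infected MT-2), both taken on day 4 post-infection from parallel plates. Values are the average of at least two experiments.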
# [4] = test system: Human immunodeficiency virus 1; assay: Antiviral activity against HIV1 3B infected in human MT2 cells assessed as inhibition of viral replication treated 1 day after infection measured on after 4 days postinfection by p24 antigen ELISA; format: functional, organism-based; conditions: Human immunodeficiency virus 1, 3B
# [5] = test system: Human immunodeficiency virus 1; assay: Antiviral activity against wild type HIV1 NL4-3 infected in human HeLa cells assessed as inhibition of cell line-associated p25 to p24 conversion at 1 ug/mL after 2 days by Western blotting; format: functional, organism-based
# How it was run: (§1)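 HeLa cells were transfected with pNL4-3 proviral DNA and cultured with or without compound. Two days post-transfection, cells were metabolically labelled for 2 h with ³⁵S-Met/Cys. Cell lysates were prepared and virions were pelleted by ultracentrifugation. Both fractions were immunoprecipitated with HIV-Ig, and the p25 and p24 bands were examined by Western blotting.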
# [6] = test system: Human immunodeficiency virus 1; assay: Antiviral activity against HIV1 expressing […] L231M mutant infected in human HeLa cells assessed as inhibition of cell line-associated p25 to p24 conversion at 1 ug/mL after 2 days by Western blotting; format: functional, organism-based
# How it was run: (§2)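 HeLa cells transfected with pNL4-3 bearing the A1V or L231M mutation and cultured with or without test compound. Two days post-transfection, cells labeled 2 h with ³⁵S-Met/Cys. Cell lysates prepared; virions pelleted by ultracentrifugation. Cell and viral lysates immunoprecipitated with HIV-Ig, then Western blotted for p25 and p24.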
# [7] = test system: Human immunodeficiency virus 1; assay: Antiviral activity against HIV1 expressing CA-SP1 A1V mutant infected in human HeLa cells assessed as inhibition of cell line-associated p25 to p24 conversion at 1 ug/mL after 2 days by Western blotting; format: functional, organism-based; how it was run: as §2
# [8] = test system: Human immunodeficiency virus 1; assay: Antiviral activity against HIV1 expressing […] L231M mutant infected in human HeLa cells assessed as inhibition of virion-associated p25 to p24 conversion at 1 ug/mL after 2 days by Western blotting; format: functional, organism-based; how it was run: as §2
# [9] = test system: Human immunodeficiency virus 1; assay: Antiviral activity against wild type HIV1 NL4-3 infected in human HeLa cells assessed as inhibition of virion-associated p25 to p24 conversion at 1 ug/mL after 2 days by Western blotting; format: functional, organism-based; how it was run: as §1
# [10] = test system: Human immunodeficiency virus 1; assay: Antiviral activity against HIV1 expressing CA-SP1 A1V mutant infected in human HeLa cells assessed as inhibition of virion-associated p25 to p24 conversion at 1 ug/mL after 2 days by Western blotting; format: functional, organism-based; how it was run: as §2
EC50 [4] [µM],Compound,inhibition [1],IC50 (MT2) [µM],selectivity ratio [3],further results
–,CC1(C)C=C2[C@H]3CC[C@@H]4[C@@]5(C)CC[C@H](OC(=O)C6CCC6)C(C)(C)[C@@H]5CC[C@@]4(C)[C@]3(C)CC[C@@]2(C(=O)O)CC1,inactive,> 10,–,–
–,C=C(C)[C@@H]1CC[C@]2(C(=O)O)CC[C@]3(C)[C@H](CC[C@@H]4[C@@]5(C)CC[C@H](OC(=O)C[C@@](C)(CC)C(=O)O)C(C)(C)[C@@H]5CC[C@]43C)[C@@H]12,–,–,–,inhibition [2]: inactive
–,CCCC(=O)O[C@H]1CC[C@]2(C)[C@H]3CC[C@@H]4C5=CC(C)(C)CC[C@]5(C(=O)O)CC[C@@]4(C)[C@]3(C)CC[C@H]2C1(C)C,inactive,> 10,–,–
–,CC(C)C(=O)O[C@H]1CC[C@]2(C)[C@H]3CC[C@@H]4C5=CC(C)(C)CC[C@]5(C(=O)O)CC[C@@]4(C)[C@]3(C)CC[C@H]2C1(C)C,inactive,> 10,–,–
–,CC1(C)C=C2[C@H]3CC[C@@H]4[C@@]5(C)CC[C@H](OC(=O)C6CCCC6)C(C)(C)[C@@H]5CC[C@@]4(C)[C@]3(C)CC[C@@]2(C(=O)O)CC1,inactive,> 10,–,–
17.3,C=C(C)[C@@H]1CC[C@]2(C(=O)O)CC[C@]3(C)[C@H](CC[C@@H]4[C@@]5(C)CC[C@H](OC(=O)[C@@H]6CCCC[C@H]6C(=O)O)C(C)(C)[C@@H]5CC[C@]43C)[C@@H]12,–,40.9,2.4,–
0.12,C=C(C)[C@@H]1CC[C@]2(C(=O)O)CC[C@]3(C)[C@H](CC[C@@H]4[C@@]5(C)CC[C@H](OC(=O)C[C@@H](C)C(=O)O)C(C)(C)[C@@H]5CC[C@]43C)[C@@H]12,–,43.8,365,–
–,CC(C)CC(=O)O[C@H]1CC[C@]2(C)[C@H]3CC[C@@H]4C5=CC(C)(C)CC[C@]5(C(=O)O)CC[C@@]4(C)[C@]3(C)CC[C@H]2C1(C)C,inactive,> 10,–,–
0.048,C=C(C)[C@@H]1CC[C@]2(C(=O)O)CC[C@]3(C)[C@H](CC[C@@H]4[C@@]5(C)CC[C@H](OC(=O)CCC(C)(C)C(=O)O)C(C)(C)[C@@H]5CC[C@]43C)[C@@H]12,–,41.8,870,–
2.2,C=C(C)[C@@H]1CC[C@]2(C(=O)O)CC[C@]3(C)[C@H](CC[C@@H]4[C@@]5(C)CC[C@H](OC(=O)[C@@H]6CCC[C@H]6C(=O)O)C(C)(C)[C@@H]5CC[C@]43C)[C@@H]12,–,41.9,19,–
–,CCC(C)C(=O)O[C@H]1CC[C@]2(C)[C@H]3CC[C@@H]4C5=CC(C)(C)CC[C@]5(C(=O)O)CC[C@@]4(C)[C@]3(C)CC[C@H]2C1(C)C (some centres not stated),inactive,> 10,–,–
–,C=C(C)[C@@H]1CC[C@]2(C(=O)O)CC[C@]3(C)[C@H](CC[C@@H]4[C@@]5(C)CC[C@H](OC(=O)C6CC=CCC6C(=O)O)C(C)(C)[C@@H]5CC[C@]43C)[C@@H]12 (some centres not stated),inactive,41.1,–,–
–,CC1(C)C=C2[C@H]3CC[C@@H]4[C@@]5(C)CC[C@H](OC(=O)C(C)(C)C)C(C)(C)[C@@H]5CC[C@@]4(C)[C@]3(C)CC[C@@]2(C(=O)O)CC1,inactive,> 10,–,–
0.0006,C=C(C)[C@@H]1CC[C@]2(C(=O)O)CC[C@]3(C)[C@H](CC[C@@H]4[C@@]5(C)CC[C@H](OC(=O)CC(C)(CC)C(=O)O)C(C)(C)[C@@H]5CC[C@]43C)[C@@H]12 (some centres not stated),–,36.4,60700,–
–,CCCCC(=O)O[C@H]1CC[C@]2(C)[C@H]3CC[C@@H]4C5=CC(C)(C)CC[C@]5(C(=O)O)CC[C@@]4(C)[C@]3(C)CC[C@H]2C1(C)C,inactive,> 10,–,–
–,C=C(C)[C@@H]1CC[C@]2(C(=O)O)CC[C@]3(C)[C@H](CC[C@@H]4[C@@]5(C)CC[C@H](OC(=O)C6C7C=CC(C7)C6C(=O)O)C(C)(C)[C@@H]5CC[C@]43C)[C@@H]12 (some centres not stated),inactive,40.3,–,–
–,CCC(=O)O[C@H]1CC[C@]2(C)[C@H]3CC[C@@H]4C5=CC(C)(C)CC[C@]5(C(=O)O)CC[C@@]4(C)[C@]3(C)CC[C@H]2C1(C)C,inactive,> 10,–,–
0.0013,C=C(C)[C@@H]1CC[C@]2(C(=O)O)CC[C@]3(C)[C@H](CC[C@@H]4[C@@]5(C)CC[C@H](OC(=O)CC(C)(C)C(=O)O)C(C)(C)[C@@H]5CC[C@]43C)[C@@H]12 [BEVIRIMAT],–,42.8,32900,–

Compound,EC50 [4] [µM],inhibition [1],IC50 (MT2) [µM],selectivity ratio [3],further results
C=C(C)[C@@H]1CC[C@]2(C(=O)O)CC[C@]3(C)[C@H](CC[C@@H]4[C@@]5(C)CC[C@H](OC(=O)/C=C(/C)C(=O)O)C(C)(C)[C@@H]5CC[C@]43C)[C@@H]12,0.18,–,42.5,236,–
C=C(C)[C@@H]1CC[C@]2(C(=O)O)CC[C@]3(C)[C@H](CC[C@@H]4[C@@]5(C)CC[C@H](OC(=O)C[C@H](C)C(=O)O)C(C)(C)[C@@H]5CC[C@]43C)[C@@H]12,0.0087,–,–,3770,Activity [5]: Active; Activity [6]: Active; Activity [7]: Active; Activity [8]: Active; Activity [9]: Active; Activity [10]: Active
